Calls of active or inactive are those of the source. The calls are words filed in the database; no cut-off is given here.
Experiments:
Hepatitis C virus [1] = assay: Inhibition of subgenomic HCV RNA replication in Huh7 cells by cell-based replicon assay; type: functional, organism-based, Hepacivirus hominis; conditions: Huh-7
Outline: (§1)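 Subgenomic HCV RNA replicon in Huh-7 cells. Replicon RNA was quantified by RT-PCR and normalized to cellular GAPDH mRNA. EC50 runs were done in duplicate on two separate weighings.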

[2] = Inhibition of HCV NS5B polymerase; set-up: species or system Hepacivirus hominis
Outline: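 N-terminally tagged full-length NS5B construct; IC50 values are the mean of duplicate measurements on two separate weighings.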

[3] = Distribution coefficient, log D at pH 7.2; type: physicochemical; conditions: octanol/water
Outline: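 Shake-flask partitioning between octanol and 100 mM phosphate buffer, pH 7.2; reported as log D(oct/buffer).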

Enterovirus C = assay: Inhibition of poliovirus RNA-dependent RNA polymerase at 200 to 250 uM
Bos taurus = species on record: Bos taurus; assay: Inhibition of calf thymus DNA-dependent RNA polymerase 2 at 200 to 250 uM
Hepatitis C virus [4] = assay: Inhibition of subgenomic HCV RNA replication in Huh7 cells at 3.4 uM by cell-based replicon assay; type: functional, Hepacivirus hominis; conditions: Huh-7; outline: as §1
[5] = Cytotoxicity against Huh7 cells; type: cell-based; conditions: human, huh-7
[6] = Solubility in phosphate buffer at pH 7.2; type: physicochemical
Outline: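 Solubility measured in phosphate buffer at pH 7.2.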

Hepatitis C virus [7] = assay: Inhibition of subgenomic HCV RNA replication in Huh7 cells at 74 uM by cell-based replicon assay; type: functional, Hepacivirus hominis; conditions: Huh-7; outline: as §1

SMILES	EC50 (Hepatitis C virus [1]) [µM]	IC50 [2] [µM]	inhibition (Enterovirus C) [%]	Activity (Bos taurus)	further results
O=C(N[C@@H](Cc1c[nH]c2ccc(O)cc12)c1cscn1)c1ccc2c(c1)nc(-c1ccoc1)n2C1CCCCC1	1.7	0.3	< 50	Active	logD [3]: 3.8
O=C(N[C@@H](Cc1ccc(O)cc1)C(=O)NCc1ccncc1)c1ccc2c(c1)nc(-c1ccoc1)n2C1CCCCC1	> 9	3.7	–	–	–
COC(=O)[C@H](Cc1c[nH]c2ccc(O)cc12)NC(=O)c1ccc2c(c1)nc(-c1ccoc1)n2C1CCCCC1	–	0.38	–	–	inhibition at 3.4 µM (Hepatitis C virus [4]): 30%; Activity [5]: Toxic
CNc1nc([C@H](Cc2ccc(O)cc2)NC(=O)c2ccc3c(c2)nc(-c2ccoc2)n3C2CCCCC2)cs1	7.1	2.8	< 50	Active	–
CC(=O)Nc1nc([C@H](Cc2ccc(O)cc2)NC(=O)c2ccc3c(c2)nc(-c2ccoc2)n3C2CCCCC2)cs1	2.4	4.8	< 50	Active	–
CN(C)CCNC(=O)[C@H](Cc1ccc(O)cc1)NC(=O)c1ccc2c(c1)nc(-c1ccoc1)n2C1CCCCC1	–	2.1	–	–	–
NC(=O)[C@H](Cc1c[nH]c2ccc(O)cc12)NC(=O)c1ccc2c(c1)nc(-c1ccoc1)n2C1CCCCC1	8	0.22	–	–	–
Cc1nc([C@H](Cc2ccc(O)cc2)NC(=O)c2ccc3c(c2)nc(-c2ccoc2)n3C2CCCCC2)cs1	7.4	3.3	< 50	Active	–
O=C(N[C@@H](Cc1ccc(O)cc1)C(=O)N1CCOCC1)c1ccc2c(c1)nc(-c1ccoc1)n2C1CCCCC1	–	9.5	–	–	–
CN(C)c1nc([C@H](Cc2c[nH]c3ccc(O)cc23)NC(=O)c2ccc3c(c2)nc(-c2ccoc2)n3C2CCCCC2)cs1	3.7	0.9	< 50	Active	–
O=C(N[C@@H](Cc1ccc(O)cc1)C(=O)NCCN1CCOCC1)c1ccc2c(c1)nc(-c1ccoc1)n2C1CCCCC1	> 13	3.2	–	–	–
CNc1nc([C@H](Cc2c[nH]c3ccc(O)cc23)NC(=O)c2ccc3c(c2)nc(-c2ccoc2)n3C2CCCCC2)cs1	3	0.5	< 50	Active	–
O=C(O)COc1ccc2[nH]cc(C[C@H](NC(=O)c3ccc4c(c3)nc(-c3ccoc3)n4C3CCCCC3)C(=O)O)c2c1	64	0.027	–	–	logD [3]: -1.6; solubility [6]: > 850 µg/mL
NC(=O)[C@H](Cc1ccc(O)cc1)NC(=O)c1ccc2c(c1)nc(-c1ccoc1)n2C1CCCCC1	13	0.8	–	–	logD [3]: 3.1
CN(C)CCCNC(=O)[C@H](Cc1ccc(O)cc1)NC(=O)c1ccc2c(c1)nc(-c1ccoc1)n2C1CCCCC1	–	1.9	–	–	–
CN1CCN(C(=O)[C@H](Cc2ccc(O)cc2)NC(=O)c2ccc3c(c2)nc(-c2ccoc2)n3C2CCCCC2)CC1	> 9	11	–	–	–
O=C(N[C@@H](Cc1ccc(O)cc1)C(=O)Nc1cccnc1)c1ccc2c(c1)nc(-c1ccoc1)n2C1CCCCC1	6	3	–	–	–

SMILES	EC50 (Hepatitis C virus [1]) [µM]	IC50 [2] [µM]	inhibition (Enterovirus C) [%]	Activity (Bos taurus)	further results
Cc1nc([C@H](Cc2c[nH]c3ccc(O)cc23)NC(=O)c2ccc3c(c2)nc(-c2ccoc2)n3C2CCCCC2)cs1	2.4	0.3	< 50	Active	logD [3]: 4.6; solubility [6]: < 0.1 µg/mL
Cn1cc(C[C@H](NC(=O)c2ccc3c(c2)nc(-c2ccoc2)n3C2CCCCC2)c2csc(N)n2)c2cc(O)ccc21	3.4	0.9	< 50	Active	–
Nc1nc([C@H](Cc2ccc(O)cc2)NC(=O)c2ccc3c(c2)nc(-c2ccoc2)n3C2CCCCC2)cs1	–	1.3	< 50	Active	–
CC(C)[C@H](Cc1ccc(O)cc1)NC(=O)c1ccc2c(c1)nc(-c1ccoc1)n2C1CCCCC1	3.5	4.3	–	–	logD [3]: 3.4
CN(C)c1nc([C@H](Cc2ccc(O)cc2)NC(=O)c2ccc3c(c2)nc(-c2ccoc2)n3C2CCCCC2)cs1	8.3	5.1	< 50	Active	–
CC(=O)Nc1nc([C@H](Cc2ccc(O)cc2)NC(=O)c2ccc3c(c2)nc(-c2ccoc2)n3C2CCCCC2)c[nH]1	–	4.2	< 50	Active	–
O=C(O)c1ccc2c(c1)nc(-c1ccoc1)n2C1CCCCC1	–	1.6	–	–	–
O=C(N[C@@H](Cc1ccc(O)cc1)C(=O)NCc1ccccn1)c1ccc2c(c1)nc(-c1ccoc1)n2C1CCCCC1	10	2.7	–	–	–
COc1ccc(CCNC(=O)c2ccc3c(c2)nc(-c2ccccn2)n3C2CCCCC2)cc1OC	–	12	–	–	–
CN(C)C(=O)[C@H](Cc1ccc(O)cc1)NC(=O)c1ccc2c(c1)nc(-c1ccoc1)n2C1CCCCC1	–	4.9	–	–	–
O=C(N[C@@H](Cc1ccc(O)cc1)c1cscn1)c1ccc2c(c1)nc(-c1ccoc1)n2C1CCCCC1	4.3	6.6	< 50	Active	–
CC(=O)Nc1nc([C@H](Cc2c[nH]c3ccc(O)cc23)NC(=O)c2ccc3c(c2)nc(-c2ccoc2)n3C2CCCCC2)cs1	5.8	0.55	< 50	Active	–
Nc1nc([C@H](Cc2c[nH]c3ccc(O)cc23)NC(=O)c2ccc3c(c2)nc(-c2ccoc2)n3C2CCCCC2)cs1	5.7	0.19	< 50	Active	–
O=C(N[C@@H](Cc1ccc(O)cc1)C(=O)O)c1ccc2c(c1)nc(-c1ccoc1)n2C1CCCCC1	48	0.5	–	–	Activity [5]: Not Active
O=C(N[C@@H](Cc1c[nH]c2ccc(O)cc12)C(=O)O)c1ccc2c(c1)nc(-c1ccoc1)n2C1CCCCC1	> 74	0.05	–	–	inhibition at 74 µM (Hepatitis C virus [7]): 37%; logD [3]: 0.45; solubility [6]: > 850 µg/mL
O=C(N[C@@H](Cc1ccc(O)cc1)C(=O)NCc1cccnc1)c1ccc2c(c1)nc(-c1ccoc1)n2C1CCCCC1	16	2.6	–	–	–

Source: ChEMBL document CHEMBL1149312, “Non-nucleoside benzimidazole-based allosteric inhibitors of the hepatitis C virus NS5B polymerase: inhibition of subgenomic hepatitis C virus RNA replicons in Huh-7 cells” (J Med Chem, 2004)
